Most compounds without a hit are left out; they make up all but 1.9% or so of the library.
HIF activator – HIF pathway transcriptional activators, primary screen, cell-based, U2OS HRE-luciferase, luminescence; activation, % at 7.5 µM (by protocol); 0.32% of 300,000 active; U2OS HRE-luciferase reporter; normalized: DMSO 0%, desferrioxamine 100%;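 active means mean activation of at least 10% of the iron chelator positive control signal, with at least half of replicates also reaching 10%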
ABHD5 PLIN5 PPI – ABHD5-PLIN5 interaction inhibitors, primary screen, cell lysate, split luciferase complementation, luminescence | Split G. princeps luciferase complementation, 4 h | 0.78% of 360,000 active | inhibition, % at 4 µM | Perilipin-5 (Homo sapiens) + 1-acylglycerol-3-phosphate O-acyltransferase ABHD5 (Homo …;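 active means inhibition above the mean inhibition across every tested compound plus 3 SD, cut at about 22% in these data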;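 further: 0% = DMSO only wells and the 100% control is not disclosed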
FXN GAA850 act – FXN promoter activators, primary screen, cell-based, luciferase luminescence, HEK293 lucGAA850. HEK293 lucGAA850 FXN promoter luciferase reporter, 24 h; percent of 10 µM SAHA response. activation, % at 6 µM. 0.56% of 360,000 active;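 active means activation above the average of all compounds screened plus 3 SD, cutoff fixed separately per campaign, cut at about 7.5% in these data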;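 further: 0% = DMSO wells and 100% = 10 µM SAHA wells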
Hsp70 act – Hsp70 transcriptional activators, primary screen, cell-based, HeLa, Hsp70 promoter luciferase, luminescence, 10 µM | HeLa Hsp70 promoter luciferase reporter; scaled: vehicle 0, proteasome-inhibitor control 100% | 0.04% of 200,000 active | activation, % at 10 µM | AID 1203, 2008;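 active means activation above the mean across all tested compounds plus 3 SD, cutoff set per campaign, cut at about 5.5% in these data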;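 further: 100% = MG132 at 30 µM as the positive control and 0% = DMSO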
TAG inh – inhibitors of triacylglycerol accumulation, primary screen, cell-based, uHTS, fluorescence, H9c2; H9c2 cells, Nile Red lipid (TAG) fluorescence; cells loaded with 200 µM oleic acid; inhibition, % at 12.5 µM; 0.66% of 230,000 active; AID 651582, 2012;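 active means pattern-corrected inhibition of lipid staining of at least 50% with the nuclear-stain viability signal not falling by more than 50%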;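 further: 0% = DMSO wells and 100% = triacsin C control wells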
Rad51 HR inh – human RAD51 strand exchange inhibitors, primary screen, biochemical, fluorescence; inhibition, % at 10 µM; hRad51 DNA strand exchange, fluorescence dequenching; 0.085% of 200,000 active; DNA repair protein RAD51 homolog 1 (Homo sapiens), Q06609; AID 1385, 2008;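 active means inhibition above 40% at the single screening dose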;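 further: 0% = DMSO control wells and 100% = blanks with heterologous ssDNA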
Target sequence (Q06609 whole entry, looked up): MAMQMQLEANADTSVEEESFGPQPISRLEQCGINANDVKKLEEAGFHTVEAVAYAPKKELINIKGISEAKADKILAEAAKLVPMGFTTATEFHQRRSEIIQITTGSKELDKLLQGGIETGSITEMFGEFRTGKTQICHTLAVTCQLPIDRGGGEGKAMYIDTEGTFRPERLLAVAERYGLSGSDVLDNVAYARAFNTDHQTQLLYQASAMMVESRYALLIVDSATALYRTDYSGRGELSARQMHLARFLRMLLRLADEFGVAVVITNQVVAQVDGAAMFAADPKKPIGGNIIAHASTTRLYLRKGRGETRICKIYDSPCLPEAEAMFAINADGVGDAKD
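Material: human Rad51–ssDNA filaments; Probe or stimulus: labelled 47-mer dsDNA for strand exchange; Doses: single 10 µM dose; Incubation: 37 °C 15-min filament assembly, 30-min compound preincubation, 15-min exchange; Technique: FRET fluorescence dequenching, excitation 485 nm, emission 520 nm; Measure: Fluorescence-based percent inhibition, control- and blank-normalised; Benchmarks: plate control and blank wells.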
ABHD5-PLIN5 conf – ABHD5-PLIN5 interaction inhibitors, confirmation, biochemical, luminescence; shares compounds with ABHD5 PLIN5 PPI; inhibition, % at 4 µM; 67% of 2,200 active; AID 651612, 2012; in the data active means inhibition above about 23%;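 further: 0% = DMSO vehicle wells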
HNF4 counter – HNF4 dimerization inhibitors, counter-screen for ABHD5-PLIN5 interaction inhibitor project, biochemical, split-luciferase complementation, luminescence; shares compounds with ABHD5 PLIN5 PPI; inhibition, % at 4 µM; 77% of 2,200 active;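 active means mean inhibition across replicate wells exceeding the computed hit threshold, cut at about 13% in these data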;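 further: light from luciferase halves that rejoin when HNF4 fusion proteins dimerize; 0% = DMSO only wells and the 100% control is not given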
The depositor's hits bear a star; i = inactive; . = not tested or not shown.

SMILES	HIF activator	ABHD5 PLIN5 PPI	FXN GAA850 act	Hsp70 act	TAG inh	Rad51 HR inh	ABHD5-PLIN5 conf	HNF4 counter
CCOc1ccc(-c2csc(NNC3=NCCCCC3)n2)cc1	0.8	-19.5	3.6	-0.2	.	2.1	.	.
Oc1ccc(CNc2ccccc2)c2cccnc12	1.1	6.2	-0.3	0.2	-133.3	-3.8	.	.
C/C(=N\NC(=O)c1nn(C)cc1Cl)c1ccncc1	0.4	-4.2	2.9	-0.2	.	.	.	.
CCCS(=O)(=O)c1ncc(Cl)c(C(=O)Nc2ccc(S(=O)(=O)Nc3ncccn3)cc2)n1	0.4	32.8*	-0.5	.	.	.	71.1*	86.0*
CCCNC(=O)c1nnsc1S(=O)(=O)c1ccc(Cl)cc1	.	76.9*	-14.2	-0.1	.	-1.4	80.1*	108.1*
COc1ccc(-c2sc3ccc(N4CCOCC4)cc3c2-c2ccc(OC)c(F)c2)cc1	-3.2	-4.0	-0.4	.	34.4	.	.	.
COc1cc2c(cc1OC)C(C)N(CCc1ccc(Cl)cc1)CC2 (stereo unspecified)	0.5	24.0*	-0.9	.	-1.4	.	23.9*	0.0
N=c1c(C(=O)NCc2ccco2)cc2c(=O)n3ccccc3nc2n1Cc1ccc(Cl)cc1	-0.3	26.2*	-1.3	1.1	21.1	-1.5	13.7	23.5*
NC(=O)c1c(NC(=O)c2ccccc2)sc2c1CCC2	1.3	-0.9	3.4	.	1.4	.	.	.
Cc1ccc2cccnc2c1NC(=S)NC(=O)c1ccccc1	0.1	35.5*	-2.1	-0.2	.	-1.0	14.5	31.6*
Cc1noc(/C=C/c2ccccn2)c1[N+](=O)[O-]	3.1	42.2*	-4.9	.	.	.	77.3*	70.2*
COCCNC(=O)c1cc2c(=O)n3cccc(C)c3nc2n(Cc2ccncc2)c1=N	-0.2	-4.3	1.1	0.1	12.5	-2.6	.	.
COc1ccc(OC)c(NC(=O)COC(=O)CC2CCCCC2)c1	.	-3.4	0.5	.	-30.5	.	.	.
CC(C)C[C@H](N)c1nnc(S(=O)(=O)Cc2cccc(F)c2)o1	-0.3	38.0*	3.0	-0.1	.	4.8	42.3*	75.9*
CCN(CC)CCC(=O)N1C/C(=C/c2ccccc2)C(=O)/C(=C\c2ccccc2)C1	.	96.5*	-14.7	.	50.5*	.	102.1*	102.7*
CC(C)/C=C1\CC/C(=C\c2ccc(N(C)C)cc2)C1=O	2.3	0.7	3.7	-0.2	.	i	.	.
Cc1cccc(-c2nc(=S)c3c(n2Cc2ccco2)CCCC3)c1	0.0	28.2*	0.7	0.1	.	0.3	6.7	10.6
CC(C)[C@H](NC(=O)OC(C)(C)C)c1nnc(S(=O)(=O)Cc2c(F)cccc2Cl)o1	-0.8	71.4*	-19.3	.	.	0.7	84.6*	108.0*
COc1ccc(OCC(O)CN2CCC(CN3C(=O)c4cccc5cccc(c45)C3=O)CC2)cc1 (stereo unspecified)	-0.1	24.6*	2.5	.	-13.6	.	6.4	2.8
Cc1ccccc1N1C(=O)CC(Sc2nnc(-c3ccccc3)o2)C1=O (stereo unspecified)	-0.1	35.0*	-4.5	-0.3	.	14.9	59.8*	98.2*
Cc1ccc2nc3c(cc(C(=O)NCc4ccco4)c(=N)n3Cc3ccco3)c(=O)n2c1	2.5	32.6*	2.3	-0.4	-3.2	10.5	9.8	29.2*
COc1ccc(C(=O)c2c(C)c3ccccc3n2CC(O)CNC(C)C)cc1 (stereo unspecified)	-0.5	26.4*	-8.2	-0.5	25.2	-8.5	5.5	0.1
O=C(NCc1ccccc1)C1=C[C@@H](C2CCCCC2)C[C@@H](OCCCCO)O1	-0.3	2.7	1.1	.	.	-8.0	.	.
O=c1c(C(c2ccccc2)c2c(O)nc3n(c2=O)CCS3)c(O)nc2n1CCS2	0.2	24.9*	2.3	-0.5	6.3	.	55.6*	58.9*
Cc1ccc(-c2cc(C(=O)Nc3nccs3)c3ccccc3n2)o1	0.5	10.7	-0.8	-0.3	.	-55.9	.	.
SMILES	HIF activator	ABHD5 PLIN5 PPI	FXN GAA850 act	Hsp70 act	TAG inh	Rad51 HR inh	ABHD5-PLIN5 conf	HNF4 counter
Cc1ccccc1CS(=O)(=O)c1nnc([C@H](CC(C)C)NC(=O)OC(C)(C)C)o1	-2.6	44.5*	-1.5	-0.2	.	-0.8	68.9*	90.5*
COc1ccc(NC(=O)COC(=O)C2CCC(C(C)(C)C)CC2)c([N+](=O)[O-])c1 (stereo unspecified)	-0.9	4.7	0.7	-0.1	.	0.8	.	.
O=C(Nc1nc(-c2ccco2)c(-c2ccco2)s1)C1CCC1	-0.1	35.7*	2.6	-0.4	.	-2.5	12.7	46.0*
CC1CCCCN1S(=O)(=O)c1ccc(C(=O)N(CCCN(C)C)c2nc3ccc(Br)cc3s2)cc1 (stereo unspecified)	-0.5	24.2*	2.1	.	15.8	.	14.9	9.3
Cc1cccc(OCc2nnc(SCC(=O)N3CCCCC3)o2)c1	-0.9	9.2	0.4	.	.	.	.	.
O=[N+]([O-])/C=C/c1cc2ccccc2[nH]1	-1.1	40.9*	-0.2	.	.	15.4	71.4*	58.1*
CCc1cccc2c(C(=O)CSc3nncn3-c3ccccc3OC)c[nH]c12	0.0	24.3*	-2.2	-0.2	.	-0.1	7.7	-0.4
CCC1(c2ccc(F)cc2)NC(=O)N(CC(=O)N2CCN(S(=O)(=O)c3ccc(C)cc3C)CC2)C1=O (stereo unspecified)	.	0.0	0.8	.	-9.9	.	.	.
C=CCn1cnc2c(c1=O)c1nc3ccccc3nc1n2/N=C/c1ccccn1	.	-1.8	-0.9	.	.	.	.	.
COC(=O)CCCNC(=O)CC1C(=O)NCCN1Cc1ccoc1 (stereo unspecified)	-0.2	3.3	2.0	0.2	-7.5	20.8	.	.
CCCN(CC(=O)Nc1ccccc1C)C(=O)c1cccc(-n2cnnn2)c1	-0.2	-2.6	0.2	.	14.1	.	.	.
